Assay results taken from ChEMBL document CHEMBL1155717, “Monoterpene glycosides and triterpene acids from Eriobotrya deflexa” (J Nat Prod, 2001).
The source made the active and inactive calls. The calls are words filed in the database; no cut-off is given here.

Assays:
[1] = Antiinflammatory activity in human PMNC assessed as inhibition of proliferation; assay type: functional
Summary of the method: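 In vitro antiproliferation assay on human mononuclear cells (T lymphocytes, B lymphocytes and macrophages) isolated from peripheral blood. Compounds were tested at up to 100 µM, and activity was expressed as IC50.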

[2] = species on record: Homo sapiens; assay: Antiinflammatory activity in human PMNC assessed as inhibition of proliferation upto 10 uM; assay type: functional

| SMILES | IC50 [1] | Activity [2] |
| --- | --- | --- |
| C[C@@H]1CC[C@]2(C(=O)O)CC[C@]3(C)C(=CC[C@@H]4[C@@]5(C)C[C@@H](O)[C@@H](O)C(C)(C)[C@@H]5CC[C@]43C)[C@@H]2[C@]1(C)O [EUSCAPHIC ACID] | 28.8 µM | – |
| C[C@@H]1CC[C@]2(C(=O)O)CC[C@]3(C)C(=CC[C@@H]4[C@@]5(C)C[C@@H](O)C(=O)C(C)(C)[C@@H]5CC[C@]43C)[C@@H]2[C@]1(C)O | 40 µM | – |
| C[C@@H]1CC[C@]2(C(=O)O)CC[C@]3(C)C(=CC[C@@H]4[C@@]5(C)[C@H](O)C(=O)[C@H](O)C(C)(C)[C@@H]5CC[C@]43C)[C@@H]2[C@]1(C)O | 32.5 µM | – |
| C[C@@H]1CC[C@]2(C(=O)O)CC[C@]3(C)C(=CC[C@@H]4[C@@]5(C)[C@H](O)[C@@H](O)C(=O)C(C)(C)[C@@H]5CC[C@]43C)[C@@H]2[C@]1(C)O | 26.9 µM | – |
| C=C[C@](C)(CCC=C(C)C)O[C@@H]1O[C@H](CO[C@@H]2O[C@@H](C)[C@H](OC(=O)/C=C\c3ccc(O)cc3)[C@@H](O[C@@H]3O[C@@H](C)[C@H](O)[C@@H](O)[C@H]3O)[C@H]2O)[C@@H](O)[C@H](O)[C@H]1O | – | inactive |
| C[C@@H]1CC[C@]2(C(=O)O)CC[C@]3(C)C(=CC[C@@H]4[C@@]5(C)CC(=O)[C@H](O)C(C)(C)[C@@H]5CC[C@]43C)[C@@H]2[C@]1(C)O | 38.1 µM | – |
| C=C[C@](C)(CCC=C(C)C)O[C@@H]1O[C@H](CO[C@@H]2O[C@@H](C)[C@H](OC(=O)/C=C/c3ccc(O)cc3)[C@@H](O[C@@H]3O[C@@H](C)[C@H](O)[C@@H](O)[C@H]3O)[C@H]2O)[C@@H](O)[C@H](O)[C@H]1O | – | inactive |
